Assay: Toxicity liver stage against HepG2, at 10uM
Format: cell-based
Set-up: test concentration 10 uM, cell line HepG2-A16-CD81EGFP
Conditions: human, HepG2-A16-CD81EGFP cells; read-out: INHIBITION
Procedure, shortened: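 Uninfected HepG2-A16-CD81EGFP cells, 3 × 10^3 per well, 1536-well, plated on prespotted compound at 10 μM final, parasite-free screening media added to match infected plates; puromycin 10 μM positive, DMSO 0.5% negative; run in parallel with 48 h PbLuc assay at 37 °C, 5% CO2; viability by CellTiter-Glo luminescence, normalized to controls.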

Row | SMILES | cytotoxicity at 10 µM
1 | CCOc1cc(C)ccc1NC(=O)N(C)Cc1cnn(C)c1 | -7.15%
2 | NC(=O)CC1CCN(S(=O)(=O)c2cnn(-c3ccccc3)c2)CC1 | 12%
3 | Cc1ccc(CN2C[C@H]3CN(C(=O)c4ccno4)CCN3C2=O)cc1 | -2.07%
4 | CCc1noc(C)c1C(=O)NCc1c(C)nn(CCOC)c1C | -9.35%
5 | CCNc1nnc(CCn2nc(C)c(Br)c2C)s1 | 2.14%
6 | CC(C)CNC(=O)[C@H]1C[C@H]2CN(Cc3cccnc3)C[C@@H]1O2 | -1.16%
7 | OCCOc1nc(-c2ccccc2Cl)no1 | -10.5%
8 | NC(=O)CN(C(=O)C1Cc2cc(Cl)ccc2O1)C1CCCC1 (stereo unspecified) | 10.1%
9 | COc1ccc2c(ccn2CCC(=O)NCc2ccc(C(=O)O)cc2)c1 | 2.25%
10 | CN(Cc1cc(Br)cs1)Cc1nnsc1Cl | -7.38%
11 | CC(=O)Nc1cc(CCC2CCN(C(=O)c3ccccn3)CC2)ccn1 | -0.331%
12 | CC(C)CNC(=O)[C@H]1CCS(=O)(=O)[C@@H]2CN(CC(C)C)C[C@H]12 | -1.66%
13 | Cc1cc(O)ccc1-c1cc(-c2cnn(C)c2C2CC2)c(C#N)c(N)n1 | 40.2%
14 | CC(=O)Nc1ccc(CN(C)Cc2snnc2C)cc1 | -2.17%
15 | O=C(NCCCN1CCOCC1)C1CCCN(Cc2ccco2)C1 (stereo unspecified) | -0.911%
16 | CCS(=O)(=O)N1C[C@@H]2C[C@H](C(=O)N(C)C)[C@H](C1)O2 | 5.58%
17 | CCn1cc(CNc2ccc(F)c(N3CCCS3(=O)=O)c2)cn1 | -17%
18 | CCc1ccc(C(=O)N2CCC(c3nncn3CC)CC2)o1 | 3.14%
19 | O=C1CCc2cc(S(=O)(=O)NCc3cc4n(n3)CCNC4)ccc2N1 | 3.28%
20 | CC(C)N(C)CC(=O)NCCc1nc(C(F)(F)F)cs1 | 5.07%
21 | O=C1NCCCc2[nH]c(Cc3cccc(Cl)c3)nc21 | 13%
22 | CC(=O)N(Cc1noc(C)n1)C1CCN(Cc2c(C)noc2C)C1 (stereo unspecified) | -9.55%
23 | CCOc1ncnc2c1CCN(S(=O)(=O)CC)CC2 | 3.79%

Row | SMILES | cytotoxicity at 10 µM
24 | CC(C)[C@H]1CN(Cc2ccccn2)C[C@@H]1NC(=O)CC1CCC1 | -2.57%
25 | Cc1nn(C)c(C)c1CCC(=O)N(C)Cc1ccc2nsnc2c1 | -1.62%
26 | N#CC1COCCN1S(=O)(=O)c1ccc(F)c(Br)c1 (stereo unspecified) | 4.43%
27 | CC(C)=CCN1C(=O)[C@@H]2CC[C@H]1CN(Cc1cccnc1N)C2 | 12.3%
28 | Cn1cccc1C(O)CNS(=O)(=O)Cc1ccccc1 (stereo unspecified) | -37.1%
29 | COc1ccc(CN2CCCN(c3cc(C(N)=O)ccn3)CC2)cc1 | 11%
30 | O=C(C1CCOCC1)N1CCCC1c1cncc(CN2CCCC2)n1 (stereo unspecified) | -0.802%
31 | Cc1nnsc1CN(C)C(=O)CN1CC2(CCNCC2)OC1=O | 11.4%
32 | Cc1cc(C(=O)NCCN2CCC(C)CC2)nn1C(C)(C)C | 13.3%
33 | Cc1nnc(NC(=O)NCc2ccc(F)cc2)s1 | -26%
34 | Cc1cc(N2CCC(N(C)Cc3cccnc3)C2=O)n(C)n1 (stereo unspecified) | -9.98%
35 | O=C(NCC1CCCO1)c1csc(Cc2ccccc2)n1 (stereo unspecified) | -110%
36 | COc1ccc(C(=O)O)cc1-c1cccc(C(C)N(C)C)c1 (stereo unspecified) | -7.13%
37 | Cc1csc(CNC(=O)N(C)Cc2nnc3n2CCC3)n1 | -4.75%
38 | CC(=O)NCCNC(=O)Nc1cccc(Cl)c1SC(F)F | -13.1%
39 | c1cnn(CC2CCCN2Cc2cn3ccsc3n2)c1 (stereo unspecified) | -10.2%
40 | COc1cc(OC)cc(-c2cc(N)on2)c1 | 7.79%
41 | CS(=O)(=O)N1CCC[C@]2(C[C@@H](Oc3ncccc3F)CO2)C1 | 4.09%
42 | Cc1nc(CNC(=O)c2cc(Cn3ccnc3C(C)C)[nH]n2)sc1C | 2.99%
43 | CN1CCN(CC2(O)CCCN(C(=O)Cc3cccc(O)c3)CC2)CC1 (stereo unspecified) | -4.86%
44 | CNc1cncc(C2CCCN2S(=O)(=O)c2ccccc2F)n1 (stereo unspecified) | -15.1%
45 | CC1CCCN(c2ccccc2OCC(=O)NC2CCOCC2)C1 (stereo unspecified) | -23.5%
46 | CCn1cc(CN2CCN(C(=O)c3cc(Br)cs3)CC2)c(C)n1 | 4.95%

Row | SMILES | cytotoxicity at 10 µM
47 | O=S(=O)(CC1CCCCC1)NCc1ccc(O)nc1 | 5.27%
48 | CN(C)c1nc2n(c(=O)n1)CCN2C(=O)Nc1ccc(Cl)cc1 | 6.36%
49 | CC(C)CCn1[nH]c(CNc2ccccc2)nc1=O | 1.62%
50 | CCc1ccccc1NC(=O)c1cccc(N(C)S(C)(=O)=O)c1C | -4.68%
51 | Cc1nc(N2CCN(C(=O)c3cccnc3)CC2)cc(-n2cccc2)n1 | -5.19%
52 | CC(=O)NCCNC(=O)c1cc(C)ccc1SC1CCCC1 | -41.5%
53 | N#Cc1ccc(N2CCC3(CC2)COCCN3Cc2cccnc2)cc1 | -1.77%
54 | CCC(=O)N1CCC2(CC1)CN(C(C)=O)c1ccc(C)cc12 | 8.82%
55 | Cc1cc(CN(C)C(=O)NCc2ccnc(OC3CCCC3)c2)no1 | 9.52%
56 | CS(=O)(=O)N1CCN(C(=O)c2ccco2)[C@H]2CS(=O)(=O)C[C@H]21 | -6.69%
57 | O=S(=O)(C1CC1)N1CCO[C@@H]2CN(Cc3ccco3)C[C@@H]2C1 | -140%
58 | CN1C[C@H]2CC[C@@H](CC1=O)N2C(=O)c1cc2ccccc2[nH]c1=O | -7.66%
59 | O=C1CC(c2ccc3c(c2)OCO3)c2c(n3ccsc3nc2=O)N1 (stereo unspecified) | 8.38%
60 | CCN(Cc1cc(F)c(OC)c(Cl)c1)Cc1noc(CC(C)C)n1 | -2.84%
61 | COCC1CC2(CCN(C(=O)c3ccc(C)nc3)CC2)CO1 (stereo unspecified) | -127%
62 | CCCOc1ccc(CNC(=O)N2CCC(C(N)=O)C2)cc1 (stereo unspecified) | -5.87%
63 | O=C(Nc1ccc(-c2ccccc2)cn1)C1CCCN1C(=O)C1CC1 (stereo unspecified) | -1.6%
64 | COc1ccc(Cn2c(Cc3c(C)n[nH]c3C)n[nH]c2=O)cc1 | -142%
65 | Fc1ccc2c(c1)C1(CCNCC1)CC2NC1CC1 (stereo unspecified) | -117%
66 | CC(C)N1CCC(C(=O)N2CCc3c(nc(CC4CC4)[nH]c3=O)C2)CC1 | -4.92%
67 | CN(C)CCN(C)c1nc(CCc2ccccc2)nc2c1cnn2C | 0.562%
68 | Cc1ccccc1CCCN(C)S(C)(=O)=O | 5.41%
69 | CN(C)C(=O)CNC(=O)c1nc(C2CC2)n(-c2ccccc2Cl)n1 | -2.03%

Row | SMILES | cytotoxicity at 10 µM
70 | Cc1cc(CN(Cc2cccs2)CC2CCCO2)on1 (stereo unspecified) | -10.1%
71 | Cc1cc(C(=O)NCc2cnn(C)c2C)nc(N2CCCCCC2)n1 | 2.01%
72 | CCc1nnc(CN(C)Cc2cccc(C(=O)Nc3cnn(C)c3)c2)o1 | -5.54%
73 | COc1ccccc1NCC(=O)NCc1cc[nH]n1 | 1.87%
74 | O=C(NCC(=O)N1CCCCC1)c1ccc(Cl)cc1I | -11.5%
75 | O=C(NCCn1ccnc1-c1cc2n(n1)CCNC2)c1ccc(F)cc1 | -16.9%
76 | CCS(=O)(=O)NCC(Cc1cccc(F)c1)N1CCNC1=O (stereo unspecified) | -1.89%
77 | Cc1ccc(CN2CC3(CCN(S(=O)(=O)c4ccccc4)C3)C2)o1 | -2.3%
78 | O=S(=O)(Cc1ccc(F)cc1F)NCCOc1cccnc1 | -45.9%
79 | C/C(Cl)=C/CNC(=O)C1CCC2(CC1)CN(C)C(=O)c1ccccc1O2 (stereo unspecified) | 4.52%
80 | COC(C(=O)NCc1c(C)nc2cc(=O)[nH]n2c1C)c1ccccc1 (stereo unspecified) | 0.493%
81 | CCn1ccnc1CN1CCCN(C(=O)c2cc[nH]n2)CC1 | -8.04%
82 | CCN(CC1CCOC1)C(=O)c1cn2ccc(C)cc2n1 (stereo unspecified) | 1%
83 | CN(C)C(=O)c1nnn(-c2ccc(Br)cc2)n1 | 7.5%
84 | O=C1CC(N(C(=O)c2ccc3[nH]c4c(c3c2)CCCC4)C2CC2)C(=O)N1 (stereo unspecified) | -3.79%
85 | COCC(NC(=O)c1cc(NC(C)=O)ccc1Cl)c1ccccn1 (stereo unspecified) | -12.1%
86 | CC(NC(=O)C1CCCC1)c1nncn1C(C)C (stereo unspecified) | 6.89%
87 | Cc1noc(-c2ccc(N(C)Cc3cccnc3)nc2)n1 | -1.24%
88 | CN(CC(=O)NCC(O)c1cccc(F)c1)C(=O)OC(C)(C)C (stereo unspecified) | 1.2%
89 | COc1ncccc1NC(=O)C1CC(=O)N(Cc2ccccn2)C1 (stereo unspecified) | -1.2%
90 | Cc1nc2n(n1)CC(NCc1nc(C)c(C)o1)CC2 (stereo unspecified) | -0.925%
91 | Cc1nc(N)cc(C2CCN2CCOc2ccccc2)n1 (stereo unspecified) | 10%
92 | O=S(=O)(NCCCn1cncn1)c1ccc2c(c1)CCCC2 | 4.16%

Row | SMILES | cytotoxicity at 10 µM
93 | Cc1cccc2c1ccn2CCC(=O)Nc1c2c(nn1C)CSC2 | 3.03%
94 | Cc1ccc2cccc(S(=O)(=O)N(C)C3CCCN(C)C3)c2n1 (stereo unspecified) | 1.5%
95 | Cc1ccc(CNC(C)c2cc(F)ccc2N2CCN(C)CC2)o1 (stereo unspecified) | 0.513%
96 | CC(C)(C#N)CCCS(=O)(=O)c1nccn1-c1cccc(F)c1 | -1.12%
97 | CC(=O)N1CCC(CCNC(C)Cc2ccc(F)cc2)CC1 (stereo unspecified) | -11.4%
98 | Cc1nc2cc(O)nn2c(C)c1CCC(=O)NCCc1nccn1C | -0.84%
99 | Cc1cc(NC(=O)N2CCN(c3cccs3)CC2)ccc1C(N)=O | -7.79%
100 | CN1CCN(c2cc(CNC(=O)c3ccc(=O)n(C)c3)ccn2)CC1 | -6.95%
101 | Cc1noc(C)c1CN1C[C@@H]2CCCO[C@@H]2[C@H](Nc2ccccn2)C1 | 5.44%
102 | Cc1ccc(Cl)cc1N1CCC(CNC(=O)CCn2ccnc2)C1 (stereo unspecified) | -9.7%
103 | Cn1nc(CNC(=O)C2CCN(S(C)(=O)=O)CC2)cc1C1CC1 | -2.87%
104 | Cc1nccn1CC(=O)N1CC(Cc2nccc3ccn(C)c23)C1 | -23.4%
105 | CCS(=O)(=O)NCCNc1c(C#N)cnc2c(C)cc(F)cc12 | -0.453%
106 | O=c1c2cnc(N3CCCCC3)nc2ccn1-c1ccccc1F | 2.77%
107 | Cc1noc(C)c1CN1CCc2ncnc(-c3ccccc3)c2CC1 | -89.9%
108 | COCc1nc(C(=O)N2CCCC2c2c(C)nn(C)c2C)cs1 (stereo unspecified) | -4.74%
109 | O=C(CCC1CCCCC1)NCc1nnc2ccccn12 | 3.47%
110 | O=C(c1cnn(-c2ccccc2F)c1)N1CCN(CCO)CC1 | -8.18%
111 | Cc1ccccc1Oc1ncccc1CNS(=O)(=O)N(C)C | -4.09%

Source: ChEMBL document CHEMBL4513216, “Probing the Open Global Health Chemical Diversity Library for Multistage-Active Starting Points for Next-Generation Antimalarials” (ACS Infect Dis, 2020)
